{"source": "paper PMC2916634", "about": "(Biochemistry, 2010)", "molecules": {"B1": {"name": "CYP33 RRM domain (T3-K83), wild type (domain or fragment, human, UniProt Q9UNP9 3-83, looked up)", "chain": "TTKRVLYVGGLAEEVDDKVLHAAFIPFGDITDIQIPLDYETEKHRGFAFVEFELAEDAAAAIDNMNESELFGRTIRVNLAK"}, "B2": {"name": "CYP33 RRM: RRM domain of CYP33 spanning residues T3−K83 (protein)", "chain": "B1 chain", "modifications": "left off: GST, end not stated, cleaved"}, "B3": {"name": "F49A (protein)", "chain": "B1 chain with F47A", "modifications": "left off: GST, end not stated, cleaved"}, "B4": {"name": "R47A (protein)", "chain": "B1 chain with R45A", "modifications": "left off: GST, end not stated, cleaved"}, "B5": {"name": "K45A (protein)", "chain": "B1 chain with K43A", "modifications": "left off: GST, end not stated, cleaved"}, "B6": {"name": "L39A (protein)", "chain": "B1 chain with L37A", "modifications": "left off: GST, end not stated, cleaved"}, "B7": {"name": "MLL PHD3 W1594A mutant (domain or fragment, human, UniProt Q03164 1564-1628, looked up)", "chain": "AKGNFCPLCDKCYDDDDYESKMMQCGKCDRAVHSKCENLSDEMYEILSNLPESVAYTCVNCTERH"}, "B8": {"name": "CYP33 RRM F49A mutant (domain or fragment, human, UniProt Q9UNP9 3-83, looked up)", "chain": "B1 chain with F47A"}, "B9": {"name": "CYP33 RRM L39A mutant (domain or fragment, human, UniProt Q9UNP9 3-83, looked up)", "chain": "B1 chain with L37A"}, "B10": {"name": "MLL PHD3 Y1619A mutant (domain or fragment, human, UniProt Q03164 1564-1628, looked up)", "chain": "B7 chain with A31W, Y56A"}, "B11": {"name": "MLL PHD3 (third PHD finger of MLL), wild type (domain or fragment, human, UniProt Q03164 1564-1628, looked up)", "chain": "B7 chain with A31W"}, "B12": {"name": "V1617A: MLL PHD3 with V1617 mutated to alanine (protein)", "chain": "B7 chain with A31W, V54A", "modifications": "left off: GST, end not stated, cleaved"}, "B13": {"name": "Y1619A: MLL PHD3 with Y1619 mutated to alanine (protein)", "chain": "B7 chain with A31W, Y56A", "modifications": "left off: GST, end not stated, cleaved"}}, "key": {"HOXC8": {"test_system": "HOXC8", "assay": "Q-RT-PCR of HOXC8 expression in HEK293T cells", "assay_type": "cell-based", "details": "48 h after transfection, normalized to β2M, vs empty vector", "in_short": "(§1)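 HEK293T cells transfected with Lipofectamine 2000 using pCEP4 empty vector, FLAG-tagged wild-type CYP33 or PPIase-dead CYP33 (R191A/F196A). At 48 h, RNA extracted with Trizol and reverse-transcribed. qPCR run in triplicate. cDNA levels normalized to β2M by the comparative Ct method.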"}, "CDKN1B promoter": {"test_system": "CDKN1B promoter", "assay": "Chromatin immunoprecipitation at CDKN1B promoter in HEK293T cells", "assay_type": "cell-based", "details": "ChIP, 48 h after transfection, CYP33 overexpression vs empty vector", "in_short": "(§2)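 HEK293T cells transfected with empty vector or pCEP4-CYP33 by lipofectamine, then formalin-fixed at 48 h. Chromatin immunoprecipitated with anti-histone H3, anti-H3K4me3, anti-acetyl-H3 (K9/K14) or IgG control antibodies. Recovered DNA quantified by qPCR at MLL target gene promoters. Fold occupancy normalized to input DNA.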"}, "HOXA9": {"test_system": "HOXA9", "assay": "Q-RT-PCR of HOXA9 expression in HEK293T cells", "assay_type": "cell-based", "details": "48 h after transfection, normalized to β2M, vs empty vector", "in_short": "as §1"}, "CDKN1B": {"test_system": "CDKN1B", "assay": "Q-RT-PCR of CDKN1B expression in HEK293T cells", "assay_type": "cell-based", "details": "48 h after transfection, normalized to β2M, vs empty vector", "in_short": "as §1"}, "C-MYC": {"test_system": "C-MYC", "assay": "Q-RT-PCR of C-MYC expression in HEK293T cells", "assay_type": "cell-based", "details": "48 h after transfection, normalized to β2M, vs empty vector", "in_short": "as §1"}, "HOXC8 promoter": {"test_system": "HOXC8 promoter", "assay": "Chromatin immunoprecipitation at HOXC8 promoter in HEK293T cells", "assay_type": "cell-based", "details": "ChIP, 48 h after transfection, CYP33 overexpression vs empty vector", "in_short": "as §2"}, "[1]": {"molecular_target": "PHD3−CYP33 RRM complex (PHD3 saturated with CYP33 RRM) (human, UniProt Q03164 1564-1628; Q9UNP9 3-83)", "assay": "ITC"}, "[2]": {"molecular_target": "B11", "assay": "ITC"}, "MLL PHD3 V1617A mutant": {"molecular_target": "MLL PHD3 V1617A mutant (human, UniProt Q03164 1564-1628, V1617A)", "assay": "ITC"}, "W1594A PHD3": {"molecular_target": "W1594A PHD3 (Homo sapiens, UniProt Q03164, W1594A)", "assay": "ITC binding to PHD3 W1594A mutant"}, "PHD3": {"test_system": "PHD3", "details": "yeast two-hybrid assay, co-immunoprecipitation, and GST pull-down; cited from earlier work"}, "[3]": {"assay": "15N−1H HSQC structural integrity of mutants", "assay_type": "physicochemical", "details": "15N−1H HSQC of mutant vs wild type, 30 °C, pH 6.9"}, "[4]": {"molecular_target": "PHD3 (MLL PHD3, wild-type) (Homo sapiens, UniProt Q03164)", "sequence (Q03164 1564-1628)": "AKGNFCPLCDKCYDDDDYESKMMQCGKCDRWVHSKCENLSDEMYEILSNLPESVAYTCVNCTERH", "assay": "ITC binding of H3K4me3 peptide or CYP33 RRM", "details": "CYP33 RRM Ala mutant to wild-type PHD3"}, "[5]": {"molecular_target": "B1", "assay": "ITC"}}, "note": "Changes are numbered by the printed parent chain. Names and notes keep the numbering of the source. Ends that are not written are not given here. Me3 = Me3: trimethyl-lysine (trimethylated lysine)", "data": [{"molecule": "CYP33: Human nuclear Cyclophilin33, full-length; FLAG-tagged wild-type expressed from pCEP4 plasmid in HEK293T cells", "values": [{"measurement": "HOXC8 expression", "setting": "HOXC8", "result": "markedly downregulated"}, {"measurement": "H3K4me3 mark", "setting": "CDKN1B promoter", "result": "reduced"}, {"measurement": "H3 acetylation level (K9 and K14)", "setting": "CDKN1B promoter", "result": "reduced"}, {"measurement": "histone H3 density", "setting": "CDKN1B promoter", "result": "increase"}, {"measurement": "HOXA9 expression", "setting": "HOXA9", "result": "markedly downregulated"}, {"measurement": "CDKN1B expression", "setting": "CDKN1B", "result": "markedly downregulated"}, {"measurement": "C-MYC expression", "setting": "C-MYC", "result": "markedly downregulated"}, {"measurement": "H3K4me3 mark", "setting": "HOXC8 promoter", "result": "reduced"}, {"measurement": "histone H3 density", "setting": "HOXC8 promoter", "result": "increase"}]}, {"molecule": "CYP33 mutant (R191A/F196A)", "values": [{"measurement": "HOXC8 expression", "setting": "HOXC8", "result": "no longer downregulated"}, {"measurement": "HOXA9 expression", "setting": "HOXA9", "result": "no longer downregulated"}, {"measurement": "CDKN1B expression", "setting": "CDKN1B", "result": "no longer downregulated"}, {"measurement": "C-MYC expression", "setting": "C-MYC", "result": "no longer downregulated"}]}, {"molecule": "ARTK(Me3)QTARKSTGGKAY (not fully specified)", "note": "[Histone H3 peptide (residues 1-15) trimethylated at K4]", "values": [{"measurement": "fold increase in Kd against PHD3 alone", "setting": "[1]", "result": "~5.7", "unit": "fold"}, {"measurement": "stoichiometry N", "setting": "[2]", "result": 1}]}, {"molecule": "B1", "values": [{"measurement": "fold decrease in affinity against wild-type PHD3", "setting": "MLL PHD3 V1617A mutant", "result": "~6.2", "unit": "fold"}]}, {"molecule": "B2", "values": [{"measurement": "Kd", "setting": "W1594A PHD3; 25 °C, pH 7.2, CYP33 RRM to W1594A PHD3", "result": 19.6, "unit": "µM"}, {"measurement": "fold weaker Kd vs wild-type PHD3", "setting": "W1594A PHD3; CYP33 RRM to W1594A PHD3", "result": "~1.3", "unit": "fold"}, {"measurement": "interaction with PHD3", "setting": "PHD3", "result": "interacts"}]}, {"molecule": "B3", "values": [{"measurement": "effect of mutation on structure", "setting": "[3]", "result": "without disrupting the structure"}]}, {"molecule": "B4", "values": [{"measurement": "interaction with PHD3", "setting": "[4]", "result": "did not abrogate the interaction"}]}, {"molecule": "B5", "values": [{"measurement": "interaction with PHD3", "setting": "[4]", "result": "did not abrogate the interaction"}]}, {"molecule": "B6", "values": [{"measurement": "effect of mutation on structure", "setting": "[3]", "result": "without disrupting the structure"}]}, {"molecule": "B7", "values": [{"measurement": "Kd", "setting": "[5]", "result": 19.6, "unit": "µM"}]}, {"molecule": "B8", "values": [{"measurement": "fold decrease in affinity against wild-type CYP33 RRM", "setting": "[2]", "result": "~14", "unit": "fold"}]}, {"molecule": "B9", "values": [{"measurement": "fold decrease in affinity against wild-type CYP33 RRM", "setting": "[2]", "result": "~4.3", "unit": "fold"}]}, {"molecule": "B10", "values": [{"measurement": "binding result", "setting": "[5]", "result": "binds"}]}, {"molecule": "B11", "values": [{"measurement": "Kd", "setting": "[5]", "result": 14.7, "unit": "µM"}]}, {"molecule": "B12", "values": [{"measurement": "effect of mutation on structure", "setting": "[3]", "result": "does not affect the structural stability of PHD3"}]}, {"molecule": "B13", "values": [{"measurement": "effect of mutation on structure", "setting": "[3]", "result": "disruption of the overall fold"}]}]}
